Assay outcomes (PubChem BioAssay)
Apaf1 inhib – human Apaf-1 inhibition | AID 489030 | O14727 | inhibition, % at 20 µM | reconstituted apoptosome caspase-3 activity, DEVD-Rh110 fluorescence | hit rate 0.71% among 330,000; active = inhibition of at least 40% at 20 µM;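 also: plate controls were DMSO wells for no effect and DEVD-CHO caspase inhibitor wells for full effect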
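Material: biochemical Apaf-1 apoptosome reconstitution. Medium: Hepes buffer, pH 7.5. Also added: cytochrome c activation, bis-DEVD rhodamine 110 substrate. Timing: 30 min compound preincubation, 50 min activation, room temperature. Measured by: rhodamine 110 fluorescence at Ex 480/Em 540 nm.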
SENP1 inh – inhibitors of human SENP1 SUMO protease catalytic domain; Q9P0U3; inhibition, % at 10 µM; hit rate 0.21% among 360,000; recombinant SENP1 catalytic domain, CyPet-SUMO1-YPet FRET cleavage;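 active = inhibition at least 30% at 10 µM, raw YFP signal under a set limit, fluorescence ratio 0.5 to 1.5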;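 also: 0% = enzyme with DMSO and 100% = no enzyme wells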
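Test system: human SENP1 catalytic domain; medium: Tris pH 8 buffer plus EDTA, NaCl, BME, BSA, NP40, catalase; incubation: 50 min reaction at room temperature; technique: FRET, CFP and YFP emission; controls: no-enzyme low control and enzyme-plus-DMSO high control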
SENP8 block-1 – SENP8 (human) protease inhibition; hit rate 0.64% among 360,000; AID 602440; inhibition, % at 20 µM; Q96LD8; recombinant SENP8, Nedd8 substrate fluorescence; in the data active = inhibition mostly above about 40%, no sharp cut-off; inactive = mostly below about 27%
Target sequence (Q96LD8 whole entry, looked up): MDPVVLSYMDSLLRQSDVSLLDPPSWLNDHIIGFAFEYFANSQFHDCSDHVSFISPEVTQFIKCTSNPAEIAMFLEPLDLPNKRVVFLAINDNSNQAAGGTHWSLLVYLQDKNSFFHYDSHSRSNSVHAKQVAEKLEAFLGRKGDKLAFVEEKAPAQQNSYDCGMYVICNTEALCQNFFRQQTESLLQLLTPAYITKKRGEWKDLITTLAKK
SENP8 block-2 – SENP8 protease inhibition; Q96LD8; purified SENP8, Z-RLRGG-aminoluciferin cleavage, luminescence; inhibition, % at 10 µM; hit rate 1.2% among 330,000; AID 2540; in the data active = inhibition above about 50%
SENP6 inh – blocks the human protease SENP6; Recombinant SENP6 catalytic domain, aminoluciferin luminescence; inhibition, % at 10 µM; hit rate 1.8% among 330,000; AID 2599;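 active = inhibition above about 50% at the single tested dose, limit read from the data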;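 also: plate controls were DMSO wells with enzyme for no effect and DMSO wells lacking enzyme for full effect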
SENP7 inh – blocks the human protease SENP7; recombinant SENP7, Z-RLRGG-aminoluciferin luminescence, 40 min; inhibition, % at 5 µM; hit rate 1.5% among 330,000;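 active = inhibition above about 50% at the single test dose, limit read from the data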;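 also: plate controls were DMSO with enzyme for no effect and no enzyme buffer wells for full effect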
Target sequence (Q9BQF6 706-1050 limits assumed): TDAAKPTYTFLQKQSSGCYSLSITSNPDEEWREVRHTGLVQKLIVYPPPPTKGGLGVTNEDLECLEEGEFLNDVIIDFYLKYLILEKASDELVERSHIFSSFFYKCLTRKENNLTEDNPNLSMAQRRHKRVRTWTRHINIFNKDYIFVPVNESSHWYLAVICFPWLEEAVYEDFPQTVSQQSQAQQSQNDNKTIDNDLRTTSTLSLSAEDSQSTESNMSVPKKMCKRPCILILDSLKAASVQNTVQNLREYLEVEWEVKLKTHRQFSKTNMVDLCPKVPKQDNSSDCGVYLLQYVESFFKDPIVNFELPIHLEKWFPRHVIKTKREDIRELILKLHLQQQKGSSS
Apaf-1 inh conf – confirmation of Apaf-1 inhibitors; reconstituted apoptosome, caspase-3 DEVD-Rh110 fluorescence; shares compounds with Apaf1 inhib; AID 504614; inhibition, % at 20 µM; hit rate 25% among 1,800;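 active = mean inhibition of at least 40% at 20 µM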;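 also: plate controls were DMSO wells for no effect and DEVD-CHO caspase inhibitor control wells for full effect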
Rh110 quench – interferes with Rh110 fluorescence, flagging false Apaf-1 inhibitors | shares compounds with Apaf1 inhib | Rh110 fluorescence interference, quenched caspase reaction | activation (fluorescence interference), % at 20 µM | 1,800 tested, under 10 active | AID 504615;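 active = signal rise of 40% or more at 20 µM, treated as a fluorescence artifact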
Fluor interf inh – shows fluorescence interference in the Apaf-1 inhibitor assay format | shares compounds with Apaf1 inhib | fluorescence interference counterscreen, Apaf-1 assay format | IC50, µM | 460 tested, under 10 active; call rule not given here
Starred values were filed as active, the others as inactive; · = no result shown. Rows were chosen to be rich in hits. Some 2.9% of all compounds tested hit in one or more screens of this group.

SMILES	Apaf1 inhib	SENP1 inh	SENP8 block-1	SENP8 block-2	SENP6 inh	SENP7 inh	Apaf-1 inh conf	Rh110 quench	others
Cc1cccc(NC(=O)NCc2ccc3c(c2)cc(C)n3C)c1	54*	-6	6	14	10	-3	-2	-2
Cc1ccc(NC(=O)Nc2ccc3c(c2)CCC3)cc1	6	-1	1	7	5	-4	·	·
CCN(CC)c1ccc(N=C2C(=O)Nc3ccccc32)cc1	47*	6	30	2	16	8	15	1
COc1cccc(NC(=S)NCc2ccc3c(c2)cc(C)n3C)c1	·	-10	-5	·	·	·	·	·
COc1ccc2[nH]c3c(c2c1)CCN1C(=O)C(CC(=O)NCCCN(C)C)C[C@H](C(=O)N2CCCCC2)[C@@]31CCc1ccccc1 (stereo partly specified)	37	1	16	·	·	6	·	·
O=C(Nc1ccc2nc(-c3cccnc3)[nH]c2c1)c1ccccc1F	6	0	-62	-12	-25	3	·	·
CC(OC(=O)CCCN=C1NS(=O)(=O)c2ccccc21)C(=O)Nc1ccc(F)cc1Cl (stereo unspecified)	1	1	9	0	-14	3	·	·
CC(=O)Nc1ccc(-c2cn3c(n2)SCC3)cc1	-1	0	22	-8	-14	-4	·	·
CCOC(=O)C1(C)CCN1C(=O)c1cccc(C#N)c1 (stereo unspecified)	·	5	11	·	·	·	·	·
CCc1ccc(N2C(=O)C(Cl)=C(Nc3ccc(C(=O)N4CCCC4)cc3)C2=O)cc1	41*	22	26	-17	5	-5	7	10
CSc1ccc(CN(C)C(=O)c2cc(S(=O)(=O)NCc3ccccc3)ccc2C)cc1	18	-1	16	-4	-20	-2	·	·
Nc1ccc2nc(-c3cccc(-c4nc5ccc(N)cc5[nH]4)n3)[nH]c2c1	40*	-26	-28	8	-6	11	16	21
Nc1c(C(=O)NCc2ccc(F)cc2)c2nc3ccccc3nc2n1CCCN1CCOCC1	59*	-33	-250	80*	78*	57*	24	9
Cc1sc2nc(CSC(C)C(=O)Nc3ccc(Cl)cn3)[nH]c(=O)c2c1C (stereo unspecified)	-12	12	-36	5	11	4	·	·
COc1ccc(C(=O)/C=C/C(=O)N(CC(=O)NC2CCCCC2)CC2CCCO2)c(O)c1 (stereo unspecified)	49*	3	-13	5	-2	-1	10	8
COC(=O)C1=C(C)N(Cc2ccccc2)C(=NCC(C)C)N[C@H]1c1cccc(C(F)(F)F)c1	58*	-3	17	-5	4	3	13	4
Cc1cccc(-n2c(N)c(C(=O)NCCN3CCOCC3)c3nc4ccccc4nc32)c1	51*	·	·	6	14	6	12	3
CN1c2ccccc2SC2C(c3ccccc3)=NOC21 (stereo unspecified)	·	-1	14	·	·	·	·	·
NC(=NCCCCCCN=C(N)/N=C(\N)Nc1ccc(Cl)cc1)/N=C(\N)Nc1ccc(Cl)cc1	79*	-1	13	-30	-39	4	30	3
O=C(CC1Nc2ccccc2NC1=O)Nc1cc(Cl)cc(Cl)c1 (stereo unspecified)	24	-25	-301	-6	-9	-1	·	·
Cc1cc(=O)[nH]c(N=N/C(=N/Nc2ccccc2C)c2ccccc2)n1	-2	0	2	3	-42	3	·	·
C#CCOCCOCCOCCNc1nc(N2CCN(C(=O)CCCCCCCCCCNC(=O)Cn3cc(CCCCCN)nn3)CC2)nc(N2CCN(C(=O)CCCCCCCCCCNC(=O)Cn3cc(CCCCCN)nn3)CC2)n1	65*	-2	21	4	-3	-4	51*	7	Fluor interf inh=>100
Cc1ccc(/C=C/C(=O)N2CCc3ccccc32)o1	25	-6	2	38	49	-3	·	·
COC(=O)c1sccc1S(=O)(=O)Nc1ccc(C(O)(C(F)(F)F)C(F)(F)F)cc1	·	1	1	·	·	·	·	·
CCCn1c(C)cc(/C=C(\C#N)C(=O)OCC(=O)N(CC)c2c(N)n(Cc3ccccc3)c(=O)[nH]c2=O)c1C	·	-4	-122	·	·	·	·	·
SMILES	Apaf1 inhib	SENP1 inh	SENP8 block-1	SENP8 block-2	SENP6 inh	SENP7 inh	Apaf-1 inh conf	Rh110 quench	others
CCOc1ccccc1NC(=O)NC1(C(=O)NCc2cccnc2)CCCCC1	1	2	10	6	19	6	·	·
O=C(O)CSCC(=O)N(c1ccccc1)c1ccccc1	-15	-3	0	5	-4	-5	·	·
Cc1cccc(C(=O)Nc2cccc(NC(=O)c3ccccc3)c2)c1	3	1	13	4	20	-4	·	·
CC(CCC(=O)NN)C1CCC2C3CCC4CC(O)CCC4(C)C3CCC12C (stereo unspecified)	·	2	8	·	·	·	·	·
COc1cc(OC)cc(-c2sc3ccc(OC)cc3c2-c2ccc(OCCN3CCCCC3)cc2)c1	60*	3	-199	·	·	5	-3	9
CC(C)C[C@@H]1CN=C(N)N1C[C@@H]1CCCN1C[C@@H](C(C)C)N1C[C@@H](Cc2ccccc2)N(CCc2ccc(Cl)c(Cl)c2)C1=N	63*	-1	11	-3	-11	-1	10	6
CCOc1ccc2nc(NC3=NC(c4ccc(OC)cc4)CC(=O)N3)nc(C)c2c1 (stereo unspecified)	79*	-5	-271	-2	-25	-1	70*	7	Fluor interf inh=>100
Cc1nc(Cc2nnc(SC(C)C(=O)Nc3ccccc3)o2)cs1 (stereo unspecified)	·	2	15	·	·	·	·	·
CCCCCCNC(=O)N[C@@H](C(=O)NCCC[C@H]1CN2C(=NC[C@@H]2Cc2ccccc2)N1CCc1cccc(OC)c1)C(C)C	54*	·	·	5	-1	3	21	14
C=CCOc1ccc(/C=C2\SC(N3CCCCC3)=NC2=O)cc1	-2	-1	-17	2	2	-3	·	·
O=C(c1ccc(Cn2c(=O)[nH]c3ccccc3c2=O)cc1)N1CCN(c2ccc(Cl)cc2)CC1	41*	0	10	-2	-21	-9	14	4
CCN1C(=O)[C@@H]2[C@H](C1=O)[C@@H]1C(=O)Nc3ccccc3C(=O)N1[C@@H]2c1ccc(Br)cc1	2	-9	-59	1	-4	3	·	·
O=C(NCc1ccc2c(c1)OCO2)C1CC(c2ccccc2O)=NO1 (stereo unspecified)	-6	2	11	-2	-7	2	·	·
